Sampled rows, rich in hits. Any-hit rate of the full collection: about 1.1%.
hK5 inh: inhibitors of human kallikrein 5; AID 873; inhibition, % at 5 µM; 210,000 tested, 0.59% active; Q9Y337; recombinant hK5, fluorogenic AMC substrate cleavage;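 active = inhibition of 40% or more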;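 note: 0% = enzyme controls without compound and 100% = no-enzyme blanks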
Target sequence (Q9Y337 67-293 limits assumed): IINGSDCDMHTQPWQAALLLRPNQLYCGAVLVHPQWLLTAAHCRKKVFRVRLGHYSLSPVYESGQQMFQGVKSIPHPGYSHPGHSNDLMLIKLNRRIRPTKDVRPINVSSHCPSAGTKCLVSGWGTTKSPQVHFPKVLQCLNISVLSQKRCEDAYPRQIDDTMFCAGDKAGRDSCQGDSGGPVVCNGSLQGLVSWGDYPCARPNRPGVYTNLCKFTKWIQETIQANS
FXIIa inh 1536: blocks human coagulation factor XIIa protease activity | purified FXIIa, Boc-QGR-AMC fluorogenic substrate, 2 h | inhibition, % at 5 µM | 220,000 tested, 0.3% active; in the data active = inhibition above about 40%;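 note: 0% = enzyme with no compound and 100% = blank without enzyme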
Thrombin inh: blocks human thrombin protease activity; alpha-thrombin, Boc-VPR-AMC fluorogenic substrate cleavage; inhibition, % at 5 µM; 220,000 tested, 0.26% active;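 active = inhibition at or above 40%; inactive = inhibition below 40%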;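 note: 0% = enzyme with no compound and 100% = wells without enzyme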
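Assay system: human alpha-thrombin enzyme. Reagent: Boc-VPR-AMC substrate, 15 µM final. Compound dosing: one concentration per compound, 5 µM, with 0.2% DMSO. Incubation: room-temperature reaction. Technique: AMC fluorescence, 355/460 nm. Measure: % inhibition relative to enzyme controls and enzyme-free blanks.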
Furin inhibitor: inhibitors of human furin; 220,000 tested, 0.061% active; P09958; purified furin, fluorogenic substrate cleavage; inhibition, % at 20 µM or 30 µM; in the data active = inhibition above about 25%
FXIa inh: factor XIa (human) inhibition; P03951; purified FXIa, Boc-Glu-Ala-Arg-AMC fluorogenic substrate; inhibition, % at 5 µM; 220,000 tested, 0.14% active; AID 798;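 active = inhibition of at least 40%; inactive = inhibition below 40%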;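 note: fluorescence of freed AMC excited at 355 nm; 0% = enzyme without compound and 100% = no enzyme blank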
* = called active by the depositor; . = no result shown.

SMILES	hK5 inh	FXIIa inh 1536	Thrombin inh	Furin inhibitor	FXIa inh
CC1CC(=O)Nc2ccccc2N1C(=O)Nc1ccc(F)cc1 (stereo unspecified)	55*	11	10	-6	27
COc1cc(C)c(S(=O)(=O)NCc2cccs2)cc1C	27	108*	30	-21	8
CCN1CCS/C1=C\C=C\C1=[N+](CC)CCS1	19	18	5	43*	6
Cn1c(=N)n(CC(=O)c2cccs2)c2ccccc21	45*	16	14	-5	-3
O=C(COC(=O)c1cc(-c2ccco2)nc2ccccc12)NCc1ccccc1	-51	22	2	-13	-2
CC(C)COc1cccc(C(=O)NC(=S)Nc2cccc(NC(=O)c3ccccc3Cl)c2)c1	42*	22	18	-23	15
CCOC(=O)CSc1n[nH]c(NC(=O)CC)n1	.	5	1	-11	-3
COc1ccc(Cl)cc1S(=O)(=O)NCc1cccs1	9	15	3	-13	2
COc1ccc(S(=O)(=O)NCCOc2cccc3cccnc23)cc1OC	11	30	11	-6	42*
Oc1cccc(NC(=S)N=Nc2c(O)[nH]c3ccccc23)c1	78*	24	16	14	21
CCc1nnc(NC(=O)CSc2ncc(-c3ccccc3)[nH]2)s1	63*	-1	12	-4	10
O=C(COC(=O)c1cc(S(=O)(=O)N2CCOCC2)ccc1O)NCCc1ccccc1	-9	2	-6	-7	-2
Cn1cnnc1SCC(=O)Nc1ccc2c(c1)CCC2	-24	24	3	-13	16
COc1ccc(NC(=O)c2ccc(CNc3c(N4CCCC4)c(=O)c3=O)cc2)cc1Cl	1	8	-4	-24	0
NS(=O)(=O)c1ccc(NC(=O)c2cccc(Cl)c2)cc1	0	11	2	-5	1
Cc1ccc(C(=O)NCCN2CCNC2=O)cc1	44*	47*	19	-6	24
COc1ccc(C2c3c(-c4cc(Cl)c(C)cc4O)n[nH]c3C(=O)N2Cc2cccnc2)cc1OC (stereo unspecified)	19	25	57*	-11	9
Nc1ccnn1Cc1ccncc1	-4	2	-1	-4	-5
NC(=O)C1(N2CCCCC2)CCN(Cc2ccc(Br)cc2)CC1	1	6	-5	-19	2
CC(=O)N1CCN(C2=NC(=O)C(=C3CCCCC3)S2)CC1	-6	6	-1	-17	1
CC1(C)CN(c2ccccc2)N(C(=O)c2ccc(F)cc2)C1=O	64*	25	74*	-15	15
Cc1cc2nc(/N=C(\N)NC(=O)N3c4ccccc4Sc4ccccc43)nc(C)c2cc1C	-15	7	-6	-5	0
CN1C(=O)C(CC(=O)NC2CCCCC2)SC1=Nc1ccccc1 (stereo unspecified)	-10	5	-7	-23	1
Cc1ccc(NC(=O)CSc2nnc(C(F)(F)F)n2C)cc1[N+](=O)[O-]	-1	8	-11	-9	0
Cc1ccc(NC(=O)CN(c2cc(C)cc(C)c2)S(=O)(=O)c2c(C)noc2C)nc1	40*	26	26	-9	7
SMILES	hK5 inh	FXIIa inh 1536	Thrombin inh	Furin inhibitor	FXIa inh
O=C1CCC/C(=N/Nc2ccc(Cl)cc2)C1	-7	4	-12	-25	-3
O=C(CS(=O)(=O)c1ccc2ccccc2c1)Nc1ccccc1Cl	58*	20	16	-12	11
O=C(Nc1ccccc1)C1=C[C@@H](C2CC2)C[C@@H](OCc2ccc(CO)cc2)O1	-3	4	-2	-22	-1
Cn1cc(C(=O)NCc2ccc(F)cc2)c(=O)c2cc(S(=O)(=O)N3CCCCC3)ccc21	-9	0	3	-10	-6
CCn1c(=O)cc(SCC(=O)N2CCCCC2)c2ccccc21	121*	19	13	-8	5
O=c1c2c(nc3cc(-c4ccc(F)cc4)[nH]n13)CCC2	-12	20	-9	-24	16
O=C(Nc1ccc2c(c1)oc1ccccc12)N1CCOCC1	-13	13	3	-29	42*
COc1cc(S(=O)(=O)N2CCN(C(=O)c3ccccc3F)CC2)c(OC)cc1NC(C)=O	47*	16	10	-22	16
O=C(c1ccccc1)c1ccc2nc(-c3ccco3)c(-c3ccco3)nc2c1	-2	2	-6	-12	-1
CC1(C)CC(=O)C=C(NCCO)C1	-17	17	1	-18	3
CC(C)c1csc(CN2CCCC(CCC(=O)NCc3ccccc3F)C2)n1 (stereo unspecified)	27	28	5	-13	50*
Cc1cccc(NC(=S)N(CCN2CCOCC2)Cc2ccccc2F)c1	-5	-8	-8	-27	-2
O=C(Cc1ccccc1)NN1C(=O)c2ccccc2C1=O	-1	7	-10	-7	1
CC(C)CNC(=O)CN(C1CCCCC1)S(C)(=O)=O	52*	10	24	-21	3
CCCC(C)NC(=O)Cc1ccccc1 (stereo unspecified)	8	45*	4	-5	4
CS(=O)(=O)N(CC(=O)Nc1ccc2c(c1)OCCO2)Cc1ccc(Cl)cc1	48*	11	29	-22	4
COc1ccc(C(=O)C2CCCN(C(=O)Cn3nc(C)cc3C)C2)cc1F (stereo unspecified)	0	6	-2	-24	-2
C[C@@H](C(=O)Nc1cccc(S(=O)(=O)N2CCOCC2)c1)N1C(=O)C2CC=CCC2C1=O (stereo partly specified)	-6	1	0	-22	-5
CCN(CC)c1ccc(/C=C(\C#N)C(=O)NCc2ccco2)cc1	64*	18	13	6	5
CS(=O)(=O)N(CC(=O)NCc1ccccc1)C1CCCCC1	-8	16	0	-12	6
CCC(=O)N1c2ccccc2NC2=C(C(=O)CCC2)C1c1ccc(N(C)C)cc1 (stereo unspecified)	43*	9	14	-10	5
CCC1=NN2C(=N)/C(=C\c3ccc(OCc4cc(=O)n5nc(CC)sc5n4)c(OC)c3)C(=O)N=C2S1	-7	5	-3	-18	1
N#C/C(=N\O)c1nc2ccccc2s1	43*	26	35	5	30
COc1ccc(CNc2nc(-c3cccnc3)nn2C(=O)c2cccs2)cc1	-5	6	18	-5	0
CC(C)(C)C1CCC(OCC(O)CN2CCN(Cc3ccccc3)CC2)CC1 (stereo unspecified)	-6	13	-7	-7	3
Cc1cc(C)n(-c2nc3ccccc3n3c(C)nnc23)n1	-1	3	-2	-5	-1
O=C(NCCCN1CCCC1)c1ccc2c(Cl)c3c(nc2c1)CCCC3	1	41*	3	-20	-4
NC(=O)N\N=C/C=C/C=C/c1ccc(F)cc1	9	2	-7	-18	2
CCOc1nsc(OCC)n1	-2	8	-2	-15	1

Assay outcomes deposited in PubChem by several laboratories.
